Screening data deposited in PubChem BioAssay by The Scripps Research Institute Molecular Screening Center.
This is a sample that favours compounds with a hit; in the whole collection about 2% have one here.
TDP2 absorb – TDP2 (human) inhibition, absorbance primary screen; recombinant TDP2, T5PNP hydrolysis, p-nitrophenol absorbance 415 nm; 370,000 compounds, 0.34% hits; AID 720702; O95551; inhibition, % at 12.8 µM;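 active = inhibition above the mean of all tested compounds plus 3 SD, set per campaign, cut at about 25% in these data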;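 also: 0% = DMSO with enzyme and 100% = buffer with substrate but no TDP2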
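Material: recombinant human TDP2; quantity: TDP2 enzyme at 120 nM final; medium: Tris-HCl pH 7.5 with MgCl2; compound: single concentration, 12.8 µM nominal, with 1% DMSO; incubation: 2 h enzyme incubation at 37 °C; signal: epi absorbance; measure: percent inhibition; benchmarks: high control without enzyme, low control DMSO plus TDP2; repeats: singlicate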
TCR CD3 inh – inhibitors of human TCR-CD3 interaction; inhibition, % at 9.4 µM; 360,000 compounds, 0.37% hits; TAMRA-labeled TCR probe fluorescence, biochemical; in the data active = inhibition above about 19%;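 also: recombinant mutant TCR 2C K166C tagged with TAMRA read by polarization; 0% = receptor in buffer alone and 100% = receptor with positive control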
PAD4 FP inh – inhibitors of human PAD4; recombinant PAD4, RCA probe fluorescence polarization; 330,000 compounds, 0.41% hits; Q9UM07; inhibition, % at 6.36 µM;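 active = percent inhibition above a cutoff equal to the mean of all tested compounds plus 3 SD, cut at about 15% in these data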;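 also: 0% = PAD4 with RCA probe and DMSO and 100% = probe without PAD4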
SIAE primary – blocks human sialic acid acetylesterase; SIAE FP-Rh probe binding, fluorescence polarization; inhibition, % at 9.66 µM; 370,000 compounds, 0.69% hits; AID 1053197;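 active = inhibition above a cutoff: mean of compounds within the control limits plus 3 SD of those, cut at about 17% in these data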;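 also: 0% = plate median of compound wells and 100% = probe without SIAE protein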
HTRA1 inh – HTRA1 (human) protease inhibition | Q92743 | recombinant HTRA1, FP-rhodamine activity-based probe, fluorescence polarization | inhibition, % at 5.96 µM | 340,000 compounds, 0.5% hits; in the data active = inhibition above about 36%;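 also: 0% = enzyme with DMSO and 100% = wells lacking enzyme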
Target sequence (Q92743 whole entry, looked up): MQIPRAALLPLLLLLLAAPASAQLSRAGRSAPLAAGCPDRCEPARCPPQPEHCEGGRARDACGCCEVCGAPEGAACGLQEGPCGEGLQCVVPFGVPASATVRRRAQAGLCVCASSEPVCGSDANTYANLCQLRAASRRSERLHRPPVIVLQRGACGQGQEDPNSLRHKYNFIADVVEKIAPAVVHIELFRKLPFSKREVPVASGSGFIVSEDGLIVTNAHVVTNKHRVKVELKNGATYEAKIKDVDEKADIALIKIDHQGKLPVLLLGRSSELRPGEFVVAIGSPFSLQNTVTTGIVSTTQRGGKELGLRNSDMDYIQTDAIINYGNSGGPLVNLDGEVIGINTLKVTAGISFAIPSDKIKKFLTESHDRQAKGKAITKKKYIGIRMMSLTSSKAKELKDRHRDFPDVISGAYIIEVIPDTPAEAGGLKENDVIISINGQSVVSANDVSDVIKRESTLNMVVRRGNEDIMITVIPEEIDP
mABHD4 FP – inhibits mouse alpha/beta hydrolase domain 4; 370,000 compounds, 0.54% hits; Q8VD66; purified mABHD4, FP-Rh probe fluorescence polarization; inhibition, % at 8.92 µM;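 active = inhibition exceeding the mean over every tested compound plus 3 SD, cut at about 30% in these data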;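 also: 0% = plate median of compound wells and 100% = S159A mutant with DMSO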
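Test system: mABHD4 protein | Buffer or medium: HEPES pH 7.0 buffer, 150 mM NaCl, 0.01% Pluronic F-127 | Probe or stimulus: FP-Rh fluorescent activity-based probe, added after compound pre-incubation | Timing: Pre-incubation 45 min, probe exposure 60 min, at 25 °C | Technique: Fluorescence polarization, excitation 525 nm, emission 598 nm, BODIPY TMR filters | Repeats: Single well per compound (singlicate)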
The depositor's hits bear a star; · = no result shown; ! = not confirmed by another sample.

SMILES	TDP2 absorb	TCR CD3 inh	PAD4 FP inh	SIAE primary	HTRA1 inh	mABHD4 FP
CC(=O)Nc1cccc(/C(C)=N/NS(=O)(=O)c2ccc(C)cc2)c1	1.1	8.3	-1.5	0.0	11.9	1.7
N#CC(c1ccc(Cl)cc1)c1ccc2c(C(F)(F)F)cc(C(F)(F)F)nc2n1 (centres undefined)	0.4	6.5	-6.2	22.8*	19.6	14.1
N#C/C(=C\c1ccc(O)c(O)c1)S(=O)(=O)c1ccccc1	-2.5	9.9	1.9	20.3*	30.8	20.6
CN1C[C@H](C(=O)N[C@]2(C)O[C@@]3(O)[C@@H]4CCCN4C(=O)[C@H](Cc4ccccc4)N3C2=O)CC2c3cccc4[nH]cc(c34)C[C@H]21 (some centres undefined)	6.8	5.3	-1.5	21.3*!	6.6	4.7
O=C(COC(=O)CN1C(=O)COc2ccccc21)NCc1ccc(F)cc1	4.7	3.0	-2.0	-0.1	-3.0	4.2
Cc1cccc(N=Cc2[nH]c3ccc(Br)c(Cl)c3c2O)c1	28.8*	5.6	3.8	-3.5	-6.6	8.8
O=C(CCCCn1c(=O)[nH]c2ccsc2c1=O)NCc1cccnc1	-1.9	-7.0	3.4	20.2*	2.6	-3.7
CC1(C(=O)NS(=O)(=O)c2cccc(OC(F)F)c2)CCN1C(=O)C/C=C/c1ccccc1 (centres undefined)	-3.0	-4.2	·	4.9	·	8.0
CC(C)(C=O)C1=CC(=O)c2ccccc2C1=O	24.3	3.3	-7.7	11.8	13.7	36.7*
COc1cc(C(=O)N/N=C/c2cn(Cc3cccc(F)c3)c3ccccc23)ccc1O	2.1	-6.3	·	29.5*	2.9	5.3
COc1ccc(NC(=O)C2Cc3cccc(OC)c3O/C2=N\O)cc1 (centres undefined)	8.4	-0.4	-7.6	-9.4	1.2	3.6
O=C(Cn1nnc(-c2ccc3c(c2)OCO3)n1)Nc1ccccc1C(=O)O	-28.1	3.9	-1.2	-10.8	-6.8	-9.9
CC(=O)Nc1cncc(-c2cccc(S(C)(=O)=O)c2)n1	-3.6	0.2	·	0.5	·	7.4
CC1=NN(c2ccccc2)C(=O)/C1=C/c1cc2cc(C)ccc2nc1N1CCCCC1	·	·	20.5*	·	·	·
CC1=C(C#N)C(=O)NC(=O)/C1=C\c1ccc(-c2cc(C)c(C)cc2[N+](=O)[O-])o1	21.6	-8.1	·	-32.5	13.1	40.8*
CCCC(C(=O)NC1CCCC1)N(Cc1ccc(F)cc1)C(=O)c1snc(C(N)=O)c1N (centres undefined)	-1.0	1.1	0.1	-1.2	-5.9	-7.9
CCc1nnc(NC(=O)c2ccc(OC)cc2)s1	-0.1	-0.2	0.4	-8.1	2.9	-0.4
O=C(CN1C2=NCCN2c2ccccc21)c1ccc2c(c1)OCO2	6.4	-1.6	-3.9	19.5*	6.5	-0.8
CCC(=O)Nc1ccc(Nc2ccccc2)cc1	-0.3	5.8	-0.9	6.0	21.1	-3.4
CNC(=O)C1(CC(C)C)C=CCN1C(C)=O (centres undefined)	0.3	-4.2	-5.2	17.2*	2.0	0.4
O=Cc1ccc(/C=C2\c3ccccc3C(=O)N2c2ccccc2)o1	2.6	-3.8	·	9.6	·	41.1*
COc1ccc(/C=C2/C(=O)N(c3ccccc3)N=C2C)cc1OC	76.8*	2.7	·	13.9	5.3	0.5
O=S(=O)(Nc1ccncc1)c1cc(Cl)ccc1Cl	1.1	16.8	-1.2	-3.4	0.6	5.6
COc1ccc(NC(=S)NNC(=S)Nc2cccc(C(F)(F)F)c2)cc1	0.7	-4.7	3.4	31.1*	28.0	12.2
CN1CCN(C2=C(Cl)C(=O)C(c3cnc(N4CCCCC4)s3)=C(Cl)C2=O)CC1	·	·	22.5*	·	35.7	·
SMILES	TDP2 absorb	TCR CD3 inh	PAD4 FP inh	SIAE primary	HTRA1 inh	mABHD4 FP
O=[N+]([O-])c1ccc(Sc2nc3ccccc3o2)c([N+](=O)[O-])c1	-0.9	0.7	48.8*	0.7	3.4	3.2
COc1ccccc1C(=O)Nc1ccccc1SC(=O)c1ccccc1OC	0.3	0.5	79.7*	-20.9	-9.7	-11.8
O=S(=O)(Nc1ccc(NS(=O)(=O)c2ccccc2)c2ccccc12)c1ccccc1	-9.0	-1.1	·	-10.4	-16.4	-16.1
O=C(CSc1nc(=O)n(CCCN2CCOCC2)c2c1CCCC2)Nc1cccc([N+](=O)[O-])c1	-9.8	1.4	1.7	7.1	-3.3	-8.0
Cc1ccc2[nH]cc(S(=O)(=O)c3ccc(C(C)C)cc3)c(=O)c2c1	3.3	6.5	-3.0	-5.0	-7.0	3.7
CCCCn1c(N)c(N(C)C(=O)c2c(C)nn(-c3ccccc3)c2C)c(=O)[nH]c1=O	-0.7	1.9	-3.5	4.9	-1.3	9.8
